Measured values of several laboratories.
Target: Ephrin type-A receptor 8 (EPHA8, Homo sapiens, UniProt P29322)
Residues used in one study (P29322 28-1005): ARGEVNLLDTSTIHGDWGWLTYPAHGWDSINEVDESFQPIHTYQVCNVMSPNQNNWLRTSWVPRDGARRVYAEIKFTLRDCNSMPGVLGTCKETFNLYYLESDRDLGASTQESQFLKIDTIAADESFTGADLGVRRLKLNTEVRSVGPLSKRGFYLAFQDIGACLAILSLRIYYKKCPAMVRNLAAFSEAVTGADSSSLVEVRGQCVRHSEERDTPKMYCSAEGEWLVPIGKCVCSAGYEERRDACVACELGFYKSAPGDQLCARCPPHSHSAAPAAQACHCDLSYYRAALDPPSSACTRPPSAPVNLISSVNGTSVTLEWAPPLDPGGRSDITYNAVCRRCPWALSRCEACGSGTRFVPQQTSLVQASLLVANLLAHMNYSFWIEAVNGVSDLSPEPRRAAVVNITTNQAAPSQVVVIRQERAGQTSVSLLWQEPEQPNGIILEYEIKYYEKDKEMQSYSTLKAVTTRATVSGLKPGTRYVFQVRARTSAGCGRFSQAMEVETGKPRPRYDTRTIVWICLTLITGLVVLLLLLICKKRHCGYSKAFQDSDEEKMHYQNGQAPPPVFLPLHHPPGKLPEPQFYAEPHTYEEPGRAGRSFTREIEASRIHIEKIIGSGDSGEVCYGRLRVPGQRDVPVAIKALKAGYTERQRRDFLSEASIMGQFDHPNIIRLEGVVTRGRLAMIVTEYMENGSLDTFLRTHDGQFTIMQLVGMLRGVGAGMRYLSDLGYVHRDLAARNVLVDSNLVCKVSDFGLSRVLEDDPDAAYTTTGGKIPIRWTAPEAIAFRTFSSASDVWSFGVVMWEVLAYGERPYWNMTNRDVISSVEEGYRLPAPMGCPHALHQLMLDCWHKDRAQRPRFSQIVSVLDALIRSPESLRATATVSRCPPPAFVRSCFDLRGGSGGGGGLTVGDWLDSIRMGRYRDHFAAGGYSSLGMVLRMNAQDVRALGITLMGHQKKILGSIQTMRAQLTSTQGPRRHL

| Structure (SMILES) | read-out | technique | concentration | remaining binding [%] |
| --- | --- | --- | --- | --- |
| C[C@H](c1ccnc(Nc2nc3ccc(-c4cc(N(C)C)ncn4)cc3[nH]2)c1)N1CCN(C(=O)CC(F)(F)F)CC1 | cell-free assay | competition with immobilised ligand | 0.1 µM | 100 |
| COc1ccnn2ncc(-c3ccnc(N(C)C)n3)c12 | binding |  | 1 µM | 100 |
| C[C@@H]1CN(c2cc(-c3n[nH]c4ccc(OC5(C)CC5)cc34)ncn2)C[C@H](C)O1 | cell-free assay | competition with immobilised ligand | 0.1 µM | 82 |
| C[C@@H](c1ccc(-n2cnc3c(N)ncnc32)cc1)N1CCc2nn(C)c(Cc3ccccc3)c2C1=O | binding | competition with immobilised ligand | 0.1 µM | 63 |
| Cc1cnn2ncc(-c3ccnc(N(C)C)n3)c2c1 | binding |  | 1 µM | 99 |
| O=C(Nc1c[nH]nc1C(=O)NC1CCNCC1)c1cc(F)cc(F)c1 | binding | competition with immobilised ligand | 1 µM | 100 |
| c1cncc(-c2cccc(Nc3nccc(NC4CCCCC4)n3)c2)c1 | binding | competition with immobilised ligand | 10 µM | 100 |
| CNC(=O)[C@@H]1CC[C@@H](n2c(-c3ccc4cnccc4c3)nc3ccc(C(=O)NCc4cccc(C(N)=O)c4)cc32)C1 | binding | competition with immobilised ligand | 1 µM | 91 |
| COc1cc(-c2cn(C3CCc4c(F)cccc4N(CC(F)(F)F)C3=O)nn2)ccc1-n1cnc(C)c1 (centres unmarked) | cell-free assay | competition with immobilised ligand | 1 µM | 100 |
| Cc1cnc(Nc2ccc(C(=O)N3CCC(N4CCCC4)CC3)cc2)nc1-c1cc2ccccc2s1 | binding | competition with immobilised ligand | 1 µM | 100 |
| NS(=O)(=O)c1cc(NC(=O)C2(c3ccccc3Cl)CC2)ccc1Oc1cccc(Cl)c1 | cell-free assay | competition with immobilised ligand | 1 µM | 80 |
| N[C@@H]1CCN(c2nccc(-c3cnn4ncccc34)n2)C1 | binding |  | 1 µM | 100 |
| O=C(c1ccc(Nc2ncc(Cl)c(-c3cc4ccccc4s3)n2)cc1)N1CCC(N2CCCC2)CC1 | binding | competition with immobilised ligand | 1 µM | 83 |
| CN(C)c1nccc(-c2cnn3ncccc23)n1 | binding |  | 1 µM | 100 |
| COc1cnc(Nc2cccc(S(N)(=O)=O)c2)nc1N1CCN(c2ccccc2)CC1 | binding | competition with immobilised ligand | 1 µM | 96 |
| C=CC(=O)N1CCC(C(=O)NCC(=O)N2CCN(c3nc(-c4cnc(N)nc4C(F)F)nc(N4CCOCC4)n3)CC2)CC1 | binding | competition with immobilised ligand | 1 µM | 100 |
| Cc1nc(C2CCN(C(=O)c3ccc(OC(F)(F)F)cc3N)CC2)c2ncc(N3CCN(C)CC3)cc2n1 | cell-free assay | competition with immobilised ligand | 1 µM | 98 |
| CN(C)c1nccc(-c2cnc3ncccn23)n1 | binding |  | 1 µM | 79 |
| O=C(NCCCN1CCOCC1)c1ccc(Nc2nccc(-c3cc4ccccc4s3)n2)cc1 | binding | competition with immobilised ligand | 1 µM | 96 |
| CC1=C(C#N)C(c2ccc3c(c2)c(NC(=O)c2ccccc2C)nn3C)C(C#N)=C(C)N1 | cell-free assay | competition with immobilised ligand | 1 µM | 100 |
